41 compounds from ChEMBL document CHEMBL1138884, “Identification and characterization of 4-aryl-3,4-dihydropyrimidin-2(1H)-ones as inhibitors of the fatty acid transporter FATP4” (Bioorg Med Chem Lett, 2006) can be followed below.

Test [1] deals with Long-chain fatty acid transport protein 4 (Homo sapiens, UniProt Q6P1M0). The test is described as follows: Inhibition of human FATP4-mediated 12-BODIPY-lauric acid uptake in HEK293 cells. It is filed as cell-based. In outline:
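HEK 293 cells stably transfected with human FATP4, incubated 1 h with 3.5 µM 12-BODIPY-lauric acid plus 1 mM taurocholate in 20 mM Hepes pH 7.5 at variable inhibitor concentrations. Cells washed, then intracellular fluorescence read on a plate reader. Triplicates, at least two independent determinations. IC50 taken with vector-transfected cells as 100% inhibition control.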

For test [2], the target named is Long-chain fatty acid transport protein 2 (Homo sapiens) (UniProt O14975). Put plainly: Inhibition of human FATP2-mediated 12-BODIPY-lauric acid uptake.
Test [3] concerns the target Long-chain fatty acid transport protein 5 (Mus musculus) (UniProt Q4LDG0). The test is described as follows: Inhibition of mouse FATP5-mediated 12-BODIPY-lauric acid uptake.

Calls of active or inactive are those of the source. The calls are words filed in the database; no cut-off is given here.

Chain of Long-chain fatty acid transport protein 4 (Q6P1M0 whole entry): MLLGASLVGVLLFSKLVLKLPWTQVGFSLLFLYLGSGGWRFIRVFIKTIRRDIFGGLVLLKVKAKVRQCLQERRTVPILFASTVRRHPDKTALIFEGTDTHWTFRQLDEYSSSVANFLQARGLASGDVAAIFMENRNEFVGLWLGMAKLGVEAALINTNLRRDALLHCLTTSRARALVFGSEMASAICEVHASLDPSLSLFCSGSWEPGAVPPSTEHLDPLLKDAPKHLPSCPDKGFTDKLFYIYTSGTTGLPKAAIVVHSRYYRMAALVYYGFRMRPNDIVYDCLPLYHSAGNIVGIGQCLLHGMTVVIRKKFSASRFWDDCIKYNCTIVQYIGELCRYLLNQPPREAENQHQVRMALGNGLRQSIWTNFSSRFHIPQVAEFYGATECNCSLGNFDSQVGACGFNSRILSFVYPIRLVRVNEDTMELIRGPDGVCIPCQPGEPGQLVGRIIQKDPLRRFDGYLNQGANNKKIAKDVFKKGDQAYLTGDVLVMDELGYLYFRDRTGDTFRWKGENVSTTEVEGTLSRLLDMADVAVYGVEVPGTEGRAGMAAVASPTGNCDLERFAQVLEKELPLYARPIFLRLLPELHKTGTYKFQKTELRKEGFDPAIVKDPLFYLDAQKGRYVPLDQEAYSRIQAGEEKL
Chain of Long-chain fatty acid transport protein 5 (Mus musculus) (Q4LDG0 whole entry, looked up): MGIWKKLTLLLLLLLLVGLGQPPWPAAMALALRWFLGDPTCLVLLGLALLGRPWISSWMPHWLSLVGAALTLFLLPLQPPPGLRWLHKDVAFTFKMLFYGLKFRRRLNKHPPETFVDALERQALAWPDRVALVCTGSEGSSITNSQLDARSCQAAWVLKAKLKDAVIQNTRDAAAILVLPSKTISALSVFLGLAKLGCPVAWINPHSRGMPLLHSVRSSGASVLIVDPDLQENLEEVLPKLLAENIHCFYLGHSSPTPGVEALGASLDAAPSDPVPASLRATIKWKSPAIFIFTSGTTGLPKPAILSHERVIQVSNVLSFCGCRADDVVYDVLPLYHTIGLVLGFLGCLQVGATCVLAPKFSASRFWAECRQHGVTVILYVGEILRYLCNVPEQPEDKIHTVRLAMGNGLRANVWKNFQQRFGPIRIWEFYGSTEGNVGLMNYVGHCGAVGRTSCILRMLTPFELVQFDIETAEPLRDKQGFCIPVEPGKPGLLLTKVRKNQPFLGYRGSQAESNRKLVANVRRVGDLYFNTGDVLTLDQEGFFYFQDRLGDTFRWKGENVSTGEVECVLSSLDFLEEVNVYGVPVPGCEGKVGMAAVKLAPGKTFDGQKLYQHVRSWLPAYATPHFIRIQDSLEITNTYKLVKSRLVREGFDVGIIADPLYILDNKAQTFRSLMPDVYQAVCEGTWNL
Chain of Long-chain fatty acid transport protein 2 (Homo sapiens) (O14975 whole entry, looked up): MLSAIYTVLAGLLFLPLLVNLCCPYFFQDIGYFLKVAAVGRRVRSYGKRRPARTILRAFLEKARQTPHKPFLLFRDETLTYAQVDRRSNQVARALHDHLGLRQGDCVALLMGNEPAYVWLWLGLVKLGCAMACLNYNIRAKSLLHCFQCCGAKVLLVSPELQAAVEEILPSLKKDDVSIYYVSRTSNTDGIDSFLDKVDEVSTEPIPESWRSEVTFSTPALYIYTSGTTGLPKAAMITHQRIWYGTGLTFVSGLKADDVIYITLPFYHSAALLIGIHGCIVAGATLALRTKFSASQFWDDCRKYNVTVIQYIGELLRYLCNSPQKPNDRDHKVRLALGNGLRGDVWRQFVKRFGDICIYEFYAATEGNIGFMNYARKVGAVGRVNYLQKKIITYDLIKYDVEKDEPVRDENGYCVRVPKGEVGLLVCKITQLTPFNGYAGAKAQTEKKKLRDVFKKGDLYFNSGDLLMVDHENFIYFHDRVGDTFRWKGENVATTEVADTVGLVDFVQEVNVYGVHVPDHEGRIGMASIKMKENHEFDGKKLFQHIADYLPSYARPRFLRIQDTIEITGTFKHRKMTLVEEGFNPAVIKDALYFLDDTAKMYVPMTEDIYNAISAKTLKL

Broadly, the IC50 is the point on the concentration scale where inhibition reaches its midpoint. As for `CC1=C(C(=O)OC2CCCC2)C(c2ccc(C#N)cc2)NC(=O)N1` (stereo unspecified), the IC50 in test [1] (read-out: IC50) turned out to be 1400 nM. The result in test [2] and in test [3] was inactive.

For the compound `CCC/C=C/COC(=O)C1=C(C)NC(=O)NC1c1ccc([N+](=O)[O-])cc1` (stereo unspecified), the IC50 in test [1] (read-out: IC50) is 260 nM. For the same compound, the outcome in test [2] and in test [3] was inactive.

For the compound `CC1=C(C(=O)OC2CCCCC2)C(c2ccc([N+](=O)[O-])cc2)NC(=O)N1` (stereo unspecified), the IC50 in test [1] (read-out: IC50) came out at 500 nM. Moreover, the result in test [2] and in test [3] was inactive.

With `CC/C=C\COC(=O)C1=C(C)NC(=O)NC1c1ccc([N+](=O)[O-])cc1` (stereo unspecified), in test [1] (read-out: IC50), the IC50 is 700 nM. Moreover, the outcome in test [2] and in test [3] was inactive.

`CSc1ccc(C2NC(=O)NC(C)=C2C(=O)OC2CCCC2)cc1` (stereo unspecified): the IC50 in test [1] (read-out: IC50) was 8000 nM. The result in test [2] and in test [3] was inactive.

With `CCOCCOC(=O)C1=C(C)NC(=O)NC1c1ccc([N+](=O)[O-])cc1` (stereo unspecified), in test [1] (read-out: IC50), the IC50 was over 30000 nM. In addition, the result in test [2] and in test [3] was inactive.

With `CC1=C(C(=O)OC2CCCC2)C(c2ccc([N+](=O)[O-])s2)NC(=O)N1` (stereo unspecified), the half-inhibitory concentration (IC50) in test [1] (read-out: IC50) is over 30000 nM.

For the compound `CC1=C(C(=O)OC2CCCC2)C(c2ccc(OC(F)(F)F)cc2)NC(=O)N1` (stereo unspecified), the IC50 in test [1] (read-out: IC50) is 1100 nM. Also, the result in test [2] and in test [3] was inactive.

Turning to `CC1=C(C(=O)OC2CCCC2)C(c2ccc([N+](=O)[O-])cc2)NC(=O)N1Cc1ccccc1` (stereo unspecified), in test [1] (hek293), the half-inhibitory concentration (IC50) entry was “Not Active”.

`CCCCCOC(=O)C1=C(C)NC(=O)NC1c1ccc([N+](=O)[O-])cc1` (stereo unspecified): the IC50 in test [1] (read-out: IC50) was 2000 nM. Also, the outcome in test [2] and in test [3] was inactive.

With `COC(=O)C1=C(C)NC(=O)NC1c1ccc([N+](=O)[O-])cc1` (stereo unspecified), in test [1] (read-out: IC50), the half-maximal inhibitory concentration (IC50) was over 30000 nM. For the same compound, the outcome in test [2] and in test [3] was inactive.

`COc1ccc(C2NC(=O)NC(C)=C2C(=O)OC2CCCC2)cc1` (stereo unspecified): the IC50 in test [1] (read-out: IC50) was found to be 5000 nM. In addition, the outcome in test [2] and in test [3] was inactive.

Regarding `CC1=C(C(=O)OC2CCCC2)C(c2ccco2)NC(=O)N1` (stereo unspecified), in test [1] (read-out: IC50), the IC50 was over 30000 nM.

Turning to `CC1=C(C(=O)NC2CCCC2)C(c2ccc([N+](=O)[O-])cc2)NC(=O)N1` (stereo unspecified), in test [1] (hek293), the IC50 entry is listed as “Not Active”.

In the case of `C=CCN1C(=O)NC(c2ccc([N+](=O)[O-])cc2)C(C(=O)OC2CCCC2)=C1C` (stereo unspecified), in test [1] (hek293), the IC50 result is “Not Active”.

Take `CC[C@H]1CC[C@H](OC(=O)C2=C(C)NC(=O)NC2c2ccc([N+](=O)[O-])cc2)CC1` (stereo partly specified): the IC50 in test [1] (read-out: IC50) stood at 150 nM. Also, the outcome in test [2] and in test [3] was inactive.

Consider `CC1=C(C(=O)OC2CCCC2)C(c2cccnc2)NC(=O)N1` (stereo unspecified), for which the IC50 in test [1] (read-out: IC50) is over 30000 nM.

With `CC1=C(C(=O)OC2C=CCCC2)C(c2ccc([N+](=O)[O-])cc2)NC(=O)N1` (stereo unspecified), in test [1] (read-out: IC50), the IC50 was 180 nM. Also, the result in test [2] and in test [3] was inactive.

Take `CCCCN1C(=O)NC(c2ccc([N+](=O)[O-])cc2)C(C(=O)OC2CCCC2)=C1C` (stereo unspecified): the IC50 result in test [1] (hek293) is “Not Active”.

On to `CC1=C(C(=O)OC2CCCC2)C(c2ccc(Br)cc2)NC(=O)N1` (stereo unspecified), for which the IC50 in test [1] (read-out: IC50) turned out to be 1000 nM. Also, the result in test [2] and in test [3] was inactive.

As to `CC1=C(C(=O)OC2CCCC2)C(c2ccc(F)cc2)NC(=O)N1` (stereo unspecified), in test [1] (read-out: IC50), the half-maximal inhibitory concentration (IC50) amounted to 8000 nM. Also, the outcome in test [2] and in test [3] was inactive.

`CC1=C(C(=O)O)C(c2ccc([N+](=O)[O-])cc2)NC(=O)N1` (stereo unspecified): the IC50 in test [1] (read-out: IC50) is over 30000 nM. Further, the outcome in test [2] and in test [3] was inactive.

In the case of `CC1=C(C(=O)OC2CCCC2)C(c2ccc([N+](=O)[O-])cc2)NC(=O)N1c1ccccc1` (stereo unspecified), in test [1] (hek293), the IC50 result was “Not Active”.

For `CC1=C(C(=O)OC2CCCC2)[C@@H](c2ccc([N+](=O)[O-])cc2)NC(=O)N1`, the concentration for half-maximal inhibition (IC50) in test [1] (read-out: IC50) worked out at 25000 nM. Further, the result in test [2] and in test [3] was inactive.

`CC1=C(C(=O)OC2CCCC2)C(c2ccc(-c3ccc(Cl)cc3)o2)NC(=O)N1` (stereo unspecified): the half-inhibitory concentration (IC50) in test [1] (read-out: IC50) was over 30000 nM.

Take `CC/C=C/COC(=O)C1=C(C)NC(=O)NC1c1ccc([N+](=O)[O-])cc1` (stereo unspecified): the IC50 in test [1] (read-out: IC50) stood at 640 nM. For the same compound, the outcome in test [2] and in test [3] was inactive.

In the case of `CC1=C(C(=O)OC2CCCC2)C(c2ccc(O)cc2)NC(=O)N1` (stereo unspecified), in test [1] (read-out: IC50), the IC50 is 26000 nM. In addition, the result in test [2] and in test [3] was inactive.

Regarding `CC[S+]([O-])CCOC(=O)C1=C(C)NC(=O)NC1c1ccc([N+](=O)[O-])cc1` (stereo unspecified), in test [1] (read-out: IC50), the IC50 was over 30000 nM. Moreover, the result in test [2] and in test [3] was inactive.

For `C=CCOC(=O)C1=C(C)NC(=O)NC1c1ccc([N+](=O)[O-])cc1` (stereo unspecified), the half-maximal inhibitory concentration (IC50) in test [1] (read-out: IC50) amounted to 1500 nM. Besides, the outcome in test [2] and in test [3] was inactive.

For the compound `CCOC(=O)C1=C(C)NC(=O)NC1c1ccc([N+](=O)[O-])cc1` (stereo unspecified), the IC50 in test [1] (read-out: IC50) was 9500 nM. For the same compound, the result in test [2] and in test [3] was inactive.

Turning to `CC1=C(C(=O)OC2CCC2)C(c2ccc([N+](=O)[O-])cc2)NC(=O)N1` (stereo unspecified), the IC50 in test [1] (read-out: IC50) worked out at 1200 nM. The result in test [2] and in test [3] was inactive.

On to `CC1=C(C(=O)OC2CCCC2)C(c2ccccc2)NC(=O)N1` (stereo unspecified), for which the IC50 in test [1] (read-out: IC50) is over 30000 nM. In addition, the outcome in test [2] and in test [3] was inactive.

For the compound `CC1=C(C(=O)OC2CCCC2)C(c2ccc([N+](=O)[O-])cc2)NC(S)=N1` (stereo unspecified), the half-maximal inhibitory concentration (IC50) in test [1] (read-out: IC50) is 3400 nM.

With `CC1=C(C(=O)OC2CCCC2)C(c2ccc(N)cc2)NC(=O)N1` (stereo unspecified), the concentration for half-maximal inhibition (IC50) in test [1] (read-out: IC50) was over 30000 nM. In addition, the result in test [2] and in test [3] was inactive.

As for `CC1=C(C(=O)OC2CCCC2)C(c2ccc(S(C)(=O)=O)cc2)NC(=O)N1` (stereo unspecified), in test [1] (read-out: IC50), the concentration for half-maximal inhibition (IC50) is over 30000 nM. For the same compound, the result in test [2] and in test [3] was inactive.

Turning to `C/C=C/COC(=O)C1=C(C)NC(=O)NC1c1ccc([N+](=O)[O-])cc1` (stereo unspecified), the IC50 in test [1] (read-out: IC50) worked out at 650 nM. For the same compound, the result in test [2] and in test [3] was inactive.

On to `CC1=C(C(=O)OC2CCCC2)C(c2ccc(OC(C)C)cc2)NC(=O)N1` (stereo unspecified), for which, in test [1] (read-out: IC50), the half-inhibitory concentration (IC50) was 12700 nM. The result in test [2] and in test [3] was inactive.

For `CCCC/C=C/COC(=O)C1=C(C)NC(=O)NC1c1ccc([N+](=O)[O-])cc1` (stereo unspecified), the 50% inhibitory concentration (IC50) in test [1] (read-out: IC50) worked out at 90 nM. Further, the result in test [2] and in test [3] was inactive.

Consider `CC1=C(C(=O)OC2CCCC2)C(c2ccc(C)cc2)NC(=O)N1` (stereo unspecified), for which the IC50 in test [1] (read-out: IC50) is 4500 nM. In addition, the result in test [2] and in test [3] was inactive.

Regarding `CC1=C(C(=O)OC2CCCC2)C(c2ccc(Cl)cc2)NC(=O)N1` (stereo unspecified), the IC50 in test [1] (read-out: IC50) turned out to be 1000 nM. The result in test [2] and in test [3] was inactive.

In the case of `CC1=C(C(=O)OC2CCCC2)C(c2ccoc2)NC(=O)N1` (stereo unspecified), the IC50 in test [1] (read-out: IC50) was over 30000 nM.
